# Screening results: PubChem BioAssay, The Scripps Research Institute Molecular Screening Center
# M1 PAM parental: counter-screen for M1 PAMs: effect in parental CHO-K1 cells; ATP EC20, Fluo-8 calcium fluorescence; 0% at ATP EC20, 100% at ATP max; activation, % at 3 µM; 0.02% of 360,000 active; AID 602247;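 active means activation above the run cutoff, the mean activation of all test compounds plus 3 SD, cut at about 40% in these data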;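 further: peak over basal fluorescence ratio in a 140 s read after ATP addition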
# CHO-K1 Ca antag: counter-screen for M1 antagonists: effect in parental CHO-K1 cells; ATP-induced calcium, Fluo-8 fluorescence; inhibition, % at 3 µM; 0.6% of 360,000 active; AID 602250;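 active means inhibition above a per-plate cutoff, the plate's mean sample inhibition plus 3 SD, cut at about 24% in these data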
# CHO parental Ca: counter-screen: ATP calcium response change in parental CHO cells; 0.63% of 330,000 active; inhibition, % at 5.6 µM; parental CHO-K1, ATP-induced calcium, Fluo-8 fluorescence;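 active means inhibition above that plate's mean sample inhibition plus 3 SD, cut at about 26% in these data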
#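 Measured by: calcium-sensitive Fluo-8 fluorescence / Test system: CHO parental line / Controls: ATP-challenged DMSO wells low, unchallenged DMSO wells high / Measure: % inhibition / Compound: single nominal dose of 5.6 µM per compound / Replicates: single well per compound, no replicates / Reagent: ATP as calcium-mobilizing challenge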
# OX1R antag-1: antagonists of human orexin 1 receptor; CHO/OX1R cells, Fluo-8 calcium fluorescence, orexin A; inhibition, % at 5 µM; 0.43% of 330,000 active; AID 434989;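 active means inhibition above its plate's threshold, mean inhibition of all tested compounds on the plate plus 3 SD, cut at about 37% in these data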
# Target sequence (O43613 whole entry, looked up): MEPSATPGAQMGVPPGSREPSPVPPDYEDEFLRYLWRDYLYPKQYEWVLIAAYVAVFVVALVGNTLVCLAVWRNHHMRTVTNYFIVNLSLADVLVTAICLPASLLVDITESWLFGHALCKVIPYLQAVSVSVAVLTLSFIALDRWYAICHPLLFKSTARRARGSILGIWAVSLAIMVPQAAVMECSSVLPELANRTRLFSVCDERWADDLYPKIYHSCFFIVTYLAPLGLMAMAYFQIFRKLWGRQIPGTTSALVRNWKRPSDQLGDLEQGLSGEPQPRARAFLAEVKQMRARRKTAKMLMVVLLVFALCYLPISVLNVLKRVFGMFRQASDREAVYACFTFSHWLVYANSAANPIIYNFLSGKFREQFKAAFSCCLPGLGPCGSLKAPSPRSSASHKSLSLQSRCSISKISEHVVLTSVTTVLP
# OX1R antag-2: OX1R (human) antagonism; O43613; OX1R-expressing cells, FRET antagonist read-out; inhibition, % at 6.6 µM; 1.8% of 330,000 active; in the data active means inhibition mostly above about 38%, no sharp cut-off; inactive means mostly below about 40%
# CHO-K1 Ca ag: nonselective activator or artifact in parental CHO-K1 cells | 0.48% of 360,000 active | AID 602248 | Fluo-8 calcium fluorescence; scaled to maximal ATP response, vehicle zero | activation, % at 3 µM; in the data active means activation above about 15%;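 further: untransfected CHO-K1 host cells lacking M1 receptor as counterscreen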
# A number is an active result; - = inactive; . = not tested or not shown. Shown are actives, neighbours in structure and some others; about 2.9% of the full set was active somewhere.
SMILES,M1 PAM parental,CHO-K1 Ca antag,CHO parental Ca,OX1R antag-1,OX1R antag-2,CHO-K1 Ca ag
Nc1c([N+](=O)[O-])c(=O)sc2ccccc12,-,-,-,-,-,15
CN(C)c1ccc(NC(=O)c2ccc3nsnc3c2)cc1,-,-,-,-,-,-
COc1ccc(Br)c(C(=O)Nc2cccc(Cl)c2Cl)c1,-,31.4,-,-,-,-
N#Cc1ccsc1NC(=O)c1cccc([N+](=O)[O-])c1,-,-,-,-,-,-
Nc1ccc(-c2nc3ccc(C(=O)O)cc3s2)cc1,-,-,-,-,-,-
O=C(CN1C2CCCC1CC(NC(=O)C1CCCCC1)C2)Nc1ccccc1C(F)(F)F (stereo unspecified),-,-,-,-,42.0,-
CC(=O)c1cccc(NC(=S)N2CCN(S(=O)(=O)c3ccc(F)cc3)CC2)c1,-,-,-,-,-,-
Cc1cc(NS(=O)(=O)c2ccc(NC(=O)c3c(F)c(F)c(F)c(F)c3F)cc2)nc(C)n1,-,-,-,-,-,-
Cc1ccc(S(=O)(=O)Nc2ccc(NC(=O)c3c(F)c(F)c(F)c(F)c3F)cc2)cc1,-,-,44,69,-,-
O=C(O)c1cc(-c2ccc3c(c2)OCCO3)n[nH]1,-,-,-,-,-,-
Cc1ccc(NS(=O)(=O)c2ccc(C3CCCCC3)cc2)cc1,-,-,42,56,-,-
CCCNC(=S)N1CCN(c2nc(-c3ccc(C)cc3)cs2)CC1,-,-,52.8,-,-,-
Clc1cccc(CNc2ccn3nc(-c4ccco4)cc3n2)c1,-,26,.,.,.,-
C/C(=N\OCc1nc2ccccc2c(=O)n1/N=C/c1cc(C)cc([N+](=O)[O-])c1O)c1ccccc1,-,-,-,-,47,-
CCC1CCc2sc(C(=O)NCC(c3ccc(OC)cc3)N3CCOCC3)cc2C1 (stereo unspecified),-,-,-,-,-,-
Cc1cccc(Cn2c(=O)n(Cc3ccco3)c(=O)c3ccccc32)c1,-,-,-,-,-,-
Nc1nnc(SCC(=O)NNC(=O)c2ccccc2)s1,-,-,.,.,.,-
C=C1C(=O)C=C2CN(C(=O)c3ccccc3)[C@@](Cc3ccc(F)cc3)(C(=O)OC)[C@@H]12,-,83,-,75,-,75
Cc1cccc(NC(=S)NCc2ccco2)n1,-,-,-,-,-,17
Cc1cccc(C(=O)Nc2nnc(SCC(=O)NCc3ccco3)s2)c1,-,-,-,-,-,-
CCOC(=O)C1(CCOC)CCN(Cc2ccc(C3CCCCO3)s2)CC1 (stereo unspecified),-,-,-,-,-,-
CCOC(=O)C1CCN(C(=O)CCS(=O)(=O)c2ccc3c(c2)n(C)c(=O)c(=O)n3C)CC1,-,-,-,-,-,-
Cc1ccc(-c2cccc(CN3CCN(C4CCN(C(C)C)CC4)C(CCO)C3)c2)o1 (stereo unspecified),-,-,-,-,-,-
COc1ccccc1NC(=O)Cn1c(=O)n(C)c(=O)c2sc3c(c21)COC(C)(C)C3,-,-,-,-,-,-
O=C(CSc1ccc(C(F)(F)F)cc1[N+](=O)[O-])Nc1ccccc1,-,-,59,-,-,-
SMILES,M1 PAM parental,CHO-K1 Ca antag,CHO parental Ca,OX1R antag-1,OX1R antag-2,CHO-K1 Ca ag
CC(C)(CNC(=O)C1c2ccccc2-c2ccccc21)N1CCOCC1,-,-,-,-,-,-
CC1CCN(C(=S)NC(=O)c2ccco2)CC1,-,-,-,-,-,-
COc1ccc(NC(=O)C2CCCN2S(=O)(=O)c2ccc(C)cc2)cc1 (stereo unspecified),-,-,-,-,-,-
C[C@H](NC(=O)c1nc[nH]c1C(=O)N[C@@H](C)c1ccccc1)c1ccccc1,-,-,-,-,-,-
CC1=NN(C(=O)c2ccc(Cn3nc(C)c([N+](=O)[O-])c3C)o2)C(O)(C(F)(F)F)C1 (stereo unspecified),-,-,-,-,-,-
O=C1c2ccccc2S(=O)(=O)c2cc(N3CCOCC3)ccc21,-,-,-,-,56,-
Oc1ccccc1N1CCN(C(c2ccccc2)c2ccccc2)CC1,-,-,-,-,-,-
COc1ccc(C(=O)Nc2nnc(CCc3ccccc3)s2)c(OC)c1,-,34.9,-,-,-,-
COc1ccc(/C=C\C(=O)O[C@@H]2C(O)C(O[C@@H]3OC(C)[C@H](O[C@@H]4OCC(O[C@H]5O[C@H](CO)[C@@H](O)C(O)C5O)C(O)C4O)C(O)C3O)[C@H](OC(=O)[C@]34CCC(C)(C)C[C@@H]3C3=CCC5[C@@]6(C)CC(O)C(O[C@@H]7OC(CO)C(O)[C@H](O)[C@H]7O)[C@@](C)(C(=O)O)C6CC[C@@]5(C)[C@]3(CO)CC4)O[C@H]2C)cc1 (stereo partly specified),-,71.2,100.5,109.6,-,90.1
Cn1cc(CNC(=O)c2cc(COc3ccc4c(c3)CCCC4)on2)cn1,-,-,-,-,-,-
O=C1NC[C@@H](c2ccccc2)OC(=O)[C@H](Cc2ccc(F)cc2)C/C=C\C[C@H]1CC(=O)N(CCO)Cc1ccccc1,-,-,-,-,-,-
COc1ccc(-n2ccnc(SCC(=O)NC3CCCC3)c2=O)cc1,-,-,-,-,45,-
CN(C)C(CNC(=O)CNC(=O)c1ccc(Br)cc1)c1ccccc1 (stereo unspecified),-,-,-,-,-,-
COc1ccccc1N1CCN(C(=O)c2cccc(S(=O)(=O)N3c4ccccc4CC3C)c2)CC1 (stereo unspecified),-,-,.,.,.,-
CCn1c(SCC(=O)N2CCC(C)CC2)nc2c1c(=O)n(C)c(=O)n2C,-,-,-,-,-,-
O=C(Nc1ccc(C(=O)O)cc1)/C(=C\c1ccc([N+](=O)[O-])cc1)NC(=O)c1ccc(Br)cc1,-,28.1,-,-,-,-
CCOC(=O)CC1C(=O)NCCN1C(=O)c1ccc(Cl)c(Cl)c1 (stereo unspecified),74,-,-,-,-,-
O=C1/C(=C/c2cccc([N+](=O)[O-])c2)Oc2cc(O)ccc21,-,-,-,-,28.6,-
CCn1cc(/C=C/c2cc[n+](C)cc2)c2ccccc21,-,-,-,-,45,-
O=c1oc2ccccc2c(Nc2ccccc2O)c1[N+](=O)[O-],-,-,-,-,-,-
N#Cc1ccccc1S(=O)(=O)N1CCN(c2nc(-c3cccnc3)nc3ccccc23)CC1,-,-,.,.,.,-
COc1ccc(C2=Nn3c([n+](C)c4ccccc43)SC2)cc1,-,-,-,-,42,-
O=c1[nH]c2c(=O)[nH]cnc2nc1-c1ccccc1,-,-,-,-,40,-
O=C(C1CCC(CNS(=O)(=O)c2cccc3nsnc23)CC1)N1CCN(c2ccccn2)CC1 (stereo unspecified),-,-,-,-,-,-
CCN1CCN(c2cc(C(C)(C)C)nc3c(-c4ccccc4)c(C)nn23)CC1,-,-,-,-,-,18
O=C(Nc1c(Cl)ccc2nsnc12)c1ccc([N+](=O)[O-])o1,-,-,-,-,57.1,-
Cc1ccc(N)cc1O,-,-,-,-,38.4,-
O=C(Nc1cccc2c1CCCC2)c1ccco1,-,-,-,-,-,-
